NR2E3 ag-1: NR2E3 agonists in two-hybrid cells, primary screen, cell-based, luminescence, CHO-S, Gal4-NCOR/VP16-NR2E3; Photoreceptor-specific nuclear receptor (Homo sapiens), Q9Y5X4; luciferase; inhibition of corepressor binding, % at 3.98 µM; hit rate 0.35% among 360,000; AID 602229, 2012;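 active means inhibition above the mean of all tested compounds plus 3 SD, cut at about 70% in these data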;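 further: 0% = DMSO with NR2E3 transfected cells and 100% = cells lacking NR2E3 construct; higher means lower luciferase signal from less NR2E3 corepressor binding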
Target sequence (Q9Y5X4 whole entry, looked up, the tested form may be a part): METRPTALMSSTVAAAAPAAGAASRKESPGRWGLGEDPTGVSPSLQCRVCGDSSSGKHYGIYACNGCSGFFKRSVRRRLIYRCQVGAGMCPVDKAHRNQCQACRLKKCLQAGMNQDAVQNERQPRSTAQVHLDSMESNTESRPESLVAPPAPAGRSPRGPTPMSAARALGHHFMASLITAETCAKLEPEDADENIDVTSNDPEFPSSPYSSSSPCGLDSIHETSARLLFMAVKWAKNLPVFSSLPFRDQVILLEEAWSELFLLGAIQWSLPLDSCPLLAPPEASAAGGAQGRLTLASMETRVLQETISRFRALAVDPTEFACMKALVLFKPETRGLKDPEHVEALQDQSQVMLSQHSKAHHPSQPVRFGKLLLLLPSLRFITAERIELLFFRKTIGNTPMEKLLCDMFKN
PG9 Ab binder: binders of HIV-1 gp120 antibody PG9, primary screen, biochemical, TR-FRET; AID 624416, 2012; inhibition, % at 6.7 µM; hit rate 0.43% among 360,000; TR-FRET gp120-PG9 antibody binding; in the data active means inhibition above about 8.5%
NR2E3 ag-2: inhibitors of NR2E3-RetCOR corepressor binding, primary screen, NR2E3 agonist project, biochemical, TR-FRET, GST-NR2E3, biotin-RetCOR | Photoreceptor-specific nuclear receptor (Homo sapiens), Q9Y5X4 | 1536-well | inhibition of corepressor binding, % at 4.78 µM | hit rate 0.12% among 320,000 | AID 2300, 2010;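 active means percent inhibition above the cutoff of mean plus 3 SD of all tested compounds, set per screening campaign, cut at about 20% in these data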;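 further: 0% = DMSO wells and 100% = biotin wells as full block of FRET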
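Assay system: NR2E3–RetCOR corepressor complex. Quantity: 1.35 nM GST-NR2E3. Buffer or medium: pH 7.5 Tris-based buffer. Reagent: biotinylated RetCOR corepressor at 7 nM final. Schedule: 5 h at 4 °C. Detection: TR-FRET, emission read at 617 and 671 nm. Replicates: one well per compound, singlicate testing.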
Rev-erbA mod: modulators of Rev-erb alpha DNA binding, primary screen, biochemical, FITC-DNA, fluorescence polarization, uHTS; Nuclear receptor subfamily 1 group D member 1 (Homo sapiens), P20393; Rev-erbα–FITC-DNA binding, 90 min; activity, % at 10 µM; hit rate 0.79% among 370,000; AID 1259318, 2017;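 active means activity above about 14%, limit read from the data; passing the limit was not always enough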;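 further: 0% = DMSO wells with 35 nM protein and 100% = DMSO wells with 750 nM protein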
PG9 bind confirm: binders of anti-gp120 antibody PG9, confirmation, biochemical, TR-FRET | shares compounds with PG9 Ab binder | TR-FRET PG9 antibody binding | inhibition, % at 6.7 µM | hit rate 90% among 1,500 | AID 651571, 2012; in the data active means inhibition above about 9%
PGV04 counter: binders of control antibody PGV04, counter-screen for PG9 antibody binder project, biochemical, TR-FRET, distinct HIV envelope site. TR-FRET PGV04 antibody-gp120 binding. hit rate 95% among 1,500. AID 651604, 2012. shares compounds with PG9 Ab binder. inhibition, % at 6.7 µM; in the data active means inhibition above about 9.5%
PG9 binder DR: small-molecule binders of antibody PG9, dose response, biochemical, TR-FRET, HIV-1 gp120 antibody. 95 tested, under 10 active. IC50, µM. shares compounds with PG9 Ab binder. AID 651848, 2012. TR-FRET PG9 antibody-gp120 binding inhibition; in the data active means IC50 below about 10 µM
PGV04 binding DR: binders of control antibody PGV04, dose response, counter-screen for PG9 antibody binder project, biochemical, TR-FRET, distinct HIV envelope site; hit rate 20% among 95; AID 651937, 2012; IC50, µM; TR-FRET binding to control antibody PGV04; shares compounds with PG9 Ab binder
PG126 binding DR: binders of control antibody PG126, dose response, counter-screen for PG9 antibody binder project, biochemical, TR-FRET, distinct HIV envelope site; shares compounds with PG9 Ab binder; TR-FRET binding to antibody PG126, counterscreen; IC50, µM; hit rate 20% among 95
Numbers without * were called inactive. In the library only some 1.4% were active in any assay of this set; here they are far more common. Unless noted, no stated cut-off is given here; in the data, active means IC50 below about 9 µM; inactive means the rest.

How did COc1cccc(-n2nnnc2SCC(=O)Nc2ccccc2OC)c1 do in these assays?
NR2E3 ag-1: 15; PG9 Ab binder: 0; NR2E3 ag-2: 1; Rev-erbA mod: -5

Results for COc1ccc(C(=O)NCCCNc2nc3cc(C)cc(C)c3cc2C#N)cc1 ?
NR2E3 ag-1: -22; PG9 Ab binder: -1; Rev-erbA mod: 0

How did COc1ccc(C(=O)COC(=O)CCN=C2NS(=O)(=O)c3ccccc32)c(OC)c1 do in these assays?
NR2E3 ag-1: -32; PG9 Ab binder: 17*; NR2E3 ag-2: -2; Rev-erbA mod: 2; PG9 bind confirm: 31*; PGV04 counter: 45*

Results for Cc1c(N/C=C/C(=O)C(F)(F)F)c(=O)n(-c2ccccc2)n1C ?
NR2E3 ag-1: -6; PG9 Ab binder: -1; NR2E3 ag-2: 0; Rev-erbA mod: 5

Results for O=C(O)c1cc(-c2ccc(Br)s2)nc2ccccc12 ?
NR2E3 ag-1: -93; PG9 Ab binder: 17*; Rev-erbA mod: -6; PG9 bind confirm: 25*; PGV04 counter: 68*

How did CCOC(=O)N1CCN(C(=O)C[C@@H]2C(=O)N(CCc3ccc(Cl)cc3)/C3=C/CCCCC[C@@]32C(=O)OCC)CC1 do in these assays?
Rev-erbA mod: -3

Results for Cc1nc(SCC(=O)Nc2cc(C(N)=O)cc(C(N)=O)c2)c2c(C)c(C)sc2n1 ?
NR2E3 ag-1: -67; PG9 Ab binder: 11*; NR2E3 ag-2: 14; Rev-erbA mod: 8; PG9 bind confirm: 18*; PGV04 counter: 36*

Results for O=C(NC(=S)Nc1ccccc1N1CCOCC1)c1sc2ccccc2c1Cl ?
NR2E3 ag-1: -13; PG9 Ab binder: -1; NR2E3 ag-2: 3; Rev-erbA mod: 2

What do the screens show for `COc1ccc(CNC(=O)CN(C(=O)c2cc3sccc3n2C)C2CCCC2)cc1`?
NR2E3 ag-1: -19; PG9 Ab binder: 13*; NR2E3 ag-2: 0; Rev-erbA mod: 3; PG9 bind confirm: 11*; PGV04 counter: 14*

What do the screens show for `Cc1cc(=O)oc2cc(NC(=O)C(C)Oc3cccc(Cl)c3)ccc12` (stereo unspecified)?
NR2E3 ag-1: -11; PG9 Ab binder: 10.0*; NR2E3 ag-2: -1; Rev-erbA mod: 13; PG9 bind confirm: 12*; PGV04 counter: 19*

Results for Cc1ccc(C(=O)CSc2nc(C)cc(SCc3nnc(-c4ccccc4)o3)n2)cc1 ?
NR2E3 ag-1: -15; PG9 Ab binder: 9.4*; NR2E3 ag-2: 2; Rev-erbA mod: 2; PG9 bind confirm: 15*; PGV04 counter: 22*

Results for Cc1cc(=O)oc2cc(OC(C)C(=O)Nc3ccc(C(N)=O)cc3)ccc12 (stereo unspecified) ?
NR2E3 ag-1: 7; PG9 Ab binder: 2; NR2E3 ag-2: 3; Rev-erbA mod: -2

What do the screens show for `Nc1ncnc2c1cnn2-c1ccccc1`?
NR2E3 ag-1: -18; PG9 Ab binder: 0; NR2E3 ag-2: 2; Rev-erbA mod: -6

How did S=c1nc[nH]c2c1cnn2-c1ccccc1 do in these assays?
NR2E3 ag-1: -30; PG9 Ab binder: 17*; NR2E3 ag-2: 5; Rev-erbA mod: 11; PG9 bind confirm: 7; PGV04 counter: 7; PG9 binder DR: >67; PGV04 binding DR: >67; PG126 binding DR: >67

Results for COc1ccc(CNC2CCC23CCCCC3)cc1OC (stereo unspecified) ?
Rev-erbA mod: 3

How did O=C(O)c1ccccc1NC(=S)NC(=O)c1sc2ccccc2c1Cl do in these assays?
NR2E3 ag-1: -61; PG9 Ab binder: 9.8*; NR2E3 ag-2: 5; Rev-erbA mod: 8; PG9 bind confirm: 17*; PGV04 counter: 19*

What do the screens show for `CC(=O)c1nn(-c2ccccc2)cc1C(=O)c1cccc(Br)c1`?
NR2E3 ag-1: -7; PG9 Ab binder: 0; NR2E3 ag-2: 1; Rev-erbA mod: -2

What do the screens show for `Cc1cc(=O)[nH]c(SCc2nnc(-c3ccccc3)o2)n1`?
NR2E3 ag-1: -8; PG9 Ab binder: 0; NR2E3 ag-2: 3; Rev-erbA mod: -3

How did CC(=O)c1nn(-c2cccc(Br)c2)cc1C(=O)c1ccccc1 do in these assays?
NR2E3 ag-1: -8; PG9 Ab binder: 13*; NR2E3 ag-2: 2; Rev-erbA mod: 0; PG9 bind confirm: 20*; PGV04 counter: 25*

How did Cc1nc(SCC(=O)Nc2sccc2C(N)=O)c2c(C)c(C)sc2n1 do in these assays?
NR2E3 ag-1: 31; PG9 Ab binder: -1; Rev-erbA mod: -5

Results for CCc1cccc(CC)c1NC(=O)Cn1c(-c2ccccc2Cl)nc2ccccc21 ?
NR2E3 ag-1: -33; PG9 Ab binder: 17*; NR2E3 ag-2: 7; Rev-erbA mod: 1; PG9 bind confirm: 19*; PGV04 counter: 25*

What do the screens show for `CCN(CC)CCNC(=O)c1cc(-c2ccc(Br)s2)nc2ccccc12`?
NR2E3 ag-1: 13; PG9 Ab binder: 15*; NR2E3 ag-2: 7; Rev-erbA mod: 1; PG9 bind confirm: 26*; PGV04 counter: 50*

What do the screens show for `COc1ccc(-c2cc(-c3nnc(SCc4cccc5ccccc45)n3N)[nH]n2)cc1`?
Rev-erbA mod: -2

How did O=C(/C=C/Nc1ccccc1)C(F)(F)F do in these assays?
NR2E3 ag-1: -7; PG9 Ab binder: 9.3*; NR2E3 ag-2: -1; Rev-erbA mod: 3; PG9 bind confirm: 4; PGV04 counter: 7

Results for COC(=O)N1CCCC1c1cccc2[nH]cc(C)c12 (stereo unspecified) ?
Rev-erbA mod: 0

How did C=CCN1C(C(=O)OC)CN(Cc2cn(Cc3ccc(C)cc3)nn2)CCS1(=O)=O (stereo unspecified) do in these assays?
Rev-erbA mod: -7

How did Cc1cc(-c2cc(C(=O)O)c3ccccc3n2)c(C)s1 do in these assays?
NR2E3 ag-1: 3; PG9 Ab binder: 0; NR2E3 ag-2: 2; Rev-erbA mod: -4

Bioassay records deposited in PubChem by several laboratories.
